The values that follow come from ChEMBL document CHEMBL1914330 (Eur J Med Chem, 2011).

Calls of active or inactive are those of the source. The rule behind the calls is not given here.

The nature of test [1]: Antiproliferative activity against human vinblastine-resistant CEM/VBL100 cells after 72 hrs by MTT assay. It is filed as functional, cell-based. The settings on record: CEM/VBL100, 72 h. In a few lines: (§1)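 Cells seeded at 8 × 10³ per well in complete medium and exposed to a range of compound concentrations at 37 °C for 72 h. Viability read by MTT test. IC50 taken as the concentration inhibiting proliferation by 50%.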
In general terms: Tetrazolium dyes change colour on reduction, which living cells bring about.

The subject of test [2] is CCRF-CEM. Put plainly: Antiproliferative activity against human CEM cells after 72 hrs by MTT assay. It is filed as functional, cell-based. In a few lines:
as §1

Test [3] has as its system HeLa. The test can be described thus: Antiproliferative activity against human HeLa cells after 2 days by coulter counter analysis. It is filed as functional, cell-based. As to conditions: 48 h. In a few lines:
(§2)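 Cells suspended at 300,000–500,000 cells/mL and mixed 1:1 with diluted compound. Incubated at 37 °C for two days, then counted with a Coulter counter. IC50 is the concentration inhibiting proliferation by 50%, as mean ± SE from dose-response curves of at least three independent experiments.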

In test [4] the test system is L1210. Put plainly: Antiproliferative activity against mouse L1210 cells after 2 days by coulter counter analysis. It is filed as functional, cell-based. The settings on record: L1210, 48 h. In a few lines: as §2
Test [5] deals with MOLT-4. The test can be described thus: Antiproliferative activity against human MOLT4 cells after 2 days by coulter counter analysis. It is filed as functional, cell-based. The settings on record: MOLT-4, 48 h.
The test system of test [6] is CCRF-CEM. Put plainly: Antiproliferative activity against human CEM cells after 2 days by coulter counter analysis. It is filed as functional, cell-based. As to conditions: 48 h. In a few lines:
as §2

Test [7] has as its system FM3A. Put plainly: Antiproliferative activity against mouse FM3A cells after 2 days by coulter counter analysis. It is filed as functional, cell-based. The settings on record: 48 h.
Test [8] is filed under the species Bos taurus. The test can be described thus: Inhibition of bovine brain tubulin polymerization at 20 uM after 20 mins by turbidimetry. An outline of the steps: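 Purified bovine brain tubulin at 10 µM was preincubated with compound in glutamate buffer at 30 °C, then cooled to 0 °C and GTP added. Samples were warmed to 30 °C in a recording spectrophotometer and assembly followed by turbidity.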

Test [9] in a line: Antiproliferative activity against human taxol-resistant A549-T12 cells after 72 hrs by MTT assay. It is filed as functional, cell-based. The settings on record: A549, 72 h. In a few lines:
as §1

One may read the IC50 as the concentration that gives 50% inhibition. A higher IC50 goes with weaker potency. As for `CC[C@]1(O)C[C@@H]2CN(CCc3c([nH]c4ccccc34)[C@@](C(=O)OC)(c3cc4c(cc3OC)N(C)[C@H]3[C@@](O)(C(=O)OC)[C@H](OC(C)=O)[C@]5(CC)C=CCN6CC[C@]43[C@@H]65)C2)C1` [VINBLASTINE], the values for the IC50 in test [1] and in test [2] were 0.23 µM and 0.004 µM, respectively.

Take `Nc1nc(N2CCCC2)sc1C(=O)c1ccc(Br)cc1`: the IC50 in [3], in test [4], in [5], in test [6] and in test [7] was above 200 µM each time.

For the compound `COc1cc(C(=O)c2sc(N(C)C)nc2N)cc(OC)c1OC`, the inhibition entry in [8] is “inactive”. In addition, the IC50 in test [3] was 8.2 µM; in test [4], 11 µM; in test [6] it was 11 µM; in test [7], 12 µM.

Consider `CCN(CC)c1nc(N)c(C(=O)c2cc(OC)c(OC)c(OC)c2)s1`, for which the inhibition result in test [8] was “inactive”. Moreover, the IC50 in test [3] came out at 38 µM; in test [4], 62 µM; in test [6] it was 78 µM; in test [7], 115 µM.

In the case of `COc1cccc(C(=O)c2sc(N3CCCC3)nc2N)c1`, the IC50 in test [3], in [4], in [5], in [6] and in test [7] was above 200 µM in each case.

In the case of `COc1ccc(C(=O)c2sc(N3CCCC3)nc2N)cc1OC`, the IC50 in test [3] was 36 µM; in [4] it was 60 µM; in test [5], 31 µM; in [6], 19 µM; in test [7] it was 112 µM.

With `COc1cc(C(=O)c2sc(N(C)Cc3ccccc3)nc2N)cc(OC)c1OC`, the IC50 in test [3], in [4], in test [5], in [6] and in test [7] was above 200 µM throughout.

With `CCCCN(C)c1nc(N)c(C(=O)c2cc(OC)c(OC)c(OC)c2)s1`, the IC50 came to 31 µM in [3]; 53 µM in test [4]; 32 µM in test [5]; 42 µM in [6]; 47 µM in test [7].

As for `COc1cc(C(=O)c2sc(N)nc2N)cc(OC)c1OC`, in test [8], the inhibition result was “inactive”. The IC50 in test [3] amounted to 31 µM; in test [4], 48 µM; in test [6] it was 42 µM; in test [7] it was 63 µM.

As for `COc1ccccc1C(=O)c1sc(N2CCCC2)nc1N`, the IC50 in [3] was 185 µM; in [4] it was above 200 µM; in test [5] it was above 200 µM; in test [6] it was 171 µM; in test [7], above 200 µM.

For `Nc1nc(N2CCCC2)sc1C(=O)c1ccccc1`, the IC50 in test [3], in test [4], in test [5], in [6] and in test [7] was above 200 µM in each case.

As to `CC(=O)O[C@H]1C(=O)[C@@]2(C)[C@H]([C@H](OC(=O)c3ccccc3)[C@]3(O)C[C@H](OC(=O)[C@H](O)[C@@H](NC(=O)c4ccccc4)c4ccccc4)C(C)=C1C3(C)C)[C@]1(OC(C)=O)CO[C@@H]1C[C@@H]2O` [PACLITAXEL], in test [9], 0.075 µM corresponded to half-maximal inhibition (IC50). This counts as double-digit nanomolar.

For the compound `COc1cc(C(=O)c2sc(N3CCOCC3)nc2N)cc(OC)c1OC`, the inhibition entry in [8] is “inactive”. Moreover, the IC50 in test [3] turned out to be 8.8 µM; in [4], 38 µM; in test [5] it was 22 µM; in [6], 25 µM; in test [7] it was 24 µM.

With `COc1ccc(C(=O)c2sc(N3CCCC3)nc2N)cc1`, the IC50 in test [3], in test [4], in test [5], in test [6] and in test [7] was above 200 µM each time.

With `COc1ccc(/C=C\c2cc(OC)c(OC)c(OC)c2)cc1O` [COMBRETASTATIN A4], the IC50 is 0.002 µM in [3], 0.003 µM in test [4] and 0.002 µM in test [6].

Consider `COc1cc(C(=O)c2sc(N3CCCCC3)nc2N)cc(OC)c1OC`, for which, in test [8], the inhibition result was “inactive”. In addition, the IC50 in [3] was 11 µM; in test [4] it was 43 µM; in [5] it was 16 µM; in [6], 22 µM; in [7], 39 µM.

For `Nc1nc(N2CCCC2)sc1C(=O)c1ccc(Cl)cc1`, the IC50 in test [3], in [4], in test [5], in test [6] and in test [7] was above 200 µM each time.
